Measurements taken from PMC6300136 (Cancer chemotherapy and pharmacology, 2011).
“And” between values parts separate entries of the source, which are not always exact repeats. Identical values can stand only once. “Also recorded” adds a separate entry of the source. Like-named read-outs stand apart in the source and are kept apart here.

Key:
[1] = Plasma ultrafiltrate pharmacokinetics of satraplatin; format: in vivo, rhesus monkeys (Macaca mulatta)
Method in brief: (§1)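 Five adult male rhesus monkeys (7.3–14.9 kg) were fasted ≥6 h before and 2 h after dosing and given IV ondansetron 0.1 mg/kg (max 2 mg) beforehand. A single dose of test compound, 6 mg/kg (human equivalent 120 mg/m2) in 5% DMSO/0.9% saline, was infused over 1 h through a central venous catheter, with IV fluid hydration during and after.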

[2] = cited from earlier work
[3] = Tolerability of a single IV dose of satraplatin in non-human primates; format: in vivo, rhesus monkeys (Macaca mulatta); details: single 120 mg/m^2 (6 mg/kg) IV dose over 1 h in NHP
Method in brief: as §1

[4] = Stability of satraplatin spiked plasma at room temperature; format: in vitro ADME
[5] = format: in vivo, rhesus monkeys (Macaca mulatta)
Method in brief: as §1

[6] = cited from earlier work; remark: listed apart in the source
[7] = brain microdialysis in the same NHP model; cited from earlier work
[8] = carboplatin administration every 4 weeks; cited from earlier work
[9] = system: tumor cell growth; details: inhibition of tumor cell growth in vitro; cited from earlier work
[10] = plasma UF, individual animal, 6 mg/kg IV over 1 h, 6 mg/kg
[11] = CSF from intralumbar catheter, animal 1, 6 mg/kg IV over 1 h

CC(=O)[O][Pt]([NH2])([Cl])([Cl])([NH]C1CCCCC1)[O]C(C)=O [Satraplatin, (OC-6–43)-bis(acetato)amminedichloro(cyclohexylamine)platinum]
AUC0–24h in NHP after IV relative to humans at equivalent oral doses ([1]; plasma UF exposure, NHP IV versus human oral): approximately 20 fold | Tmax ([1]; plasma UF, individual animal, 6 mg/kg (120 mg/m^2) IV over 1 h, time after start of infusion, 6 mg/kg): 1.1 h and 1.0 h and 0.5 h | AUC0–48h [1, 10]: 33.2 µM·h and 27.4 µM·h and 22.6 µM·h and 29.2 µM·h | Cmax [1, 10]: 10.6 µM and 10.4 µM and 5.7 µM and 6.9 µM and 8.3 µM | Cl ([1]; plasma UF, individual animal, dose/AUC0–inf, 6 mg/kg IV over 1 h): 5.67 mL/min/kg and 5.17 mL/min/kg and 6.17 mL/min/kg and 6 mL/min/kg | T½ ([1]; plasma UF, individual animal, terminal half-life, 6 mg/kg IV over 1 h, 6 mg/kg): 13.4 h and 19.5 h and 18.8 h and 17.4 h and 25 h | Cl, median (range) ([1]; plasma UF, median (range) of 5 NHP): 0.36 (0.31–0.37) l/h/kg | AUC0–48h, median (range) ([1]; plasma UF, median (range) of 5 NHP, 6 mg/kg IV over 1 h): 29.2 (22.6–33.2) μM h | Tmax, median (range) ([1]; plasma UF, median (range) of 5 NHP, 6 mg/kg IV over 1 h, after start of infusion): 1.0 (0.5–1.1) h | AUC0–inf, median (range) ([1]; plasma UF, median (range) of 5 NHP, extrapolated to infinity): 32.1 (24.7–38.2) μM h | T½, median (range) ([1]; plasma UF, median (range) of 5 NHP, terminal half-life): 18.8 (13.4–25) h | accumulation factor ([2]; daily dosing in clinical trials): ≤ 4.1 | half-life ([2]; human phase I trials after oral dosing, mean): 7 h | Tolerability [3]: well tolerated; also recorded: no adverse clinical or laboratory sequelae | stability of spiked plasma [4]: at least 2 h | Cmax [5, 11]: 0.62 µM | Tmax [5, 11]: 1.1 h | Ratio AUC0–48h CSF: AUC0–48h plasma UF ([5]; CSF penetration, individual animal, 6 mg/kg IV over 1 h, 6 mg/kg): 7.4% and 4.6% and 2.2% and 3.9% | AUC0–48h ([5]; CSF, individual animal, 6 mg/kg IV over 1 h, 6 mg/kg): 2.43 µM·h and 1.26 µM·h and 0.49 µM·h and 1.14 µM·h | AUC0–48h, median (range) ([5]; CSF, median (range) of NHP): 1.2 (0.49–2.43) μM h | AUC0–48 for CSF, median (range) ([5]; CSF, median, unit as printed in the results text): 1.2 µM | CSF penetration (Ratio AUC0–48h CSF: AUC0–48h plasma UF), median (range) ([5]; median (range) of NHP): 4.3 (2.2–7.4) % | Cmax ([5]; read-out: Cmax, median (range), CSF, median (range) of NHP): 0.09 µM

N.N.[Cl][Pt][Cl] [cisplatin]
CSF penetration ([6]; in vivo): 3.7%

N.N.O=C([O-])C1(C(=O)[O-])CCC1.[Pt+2] [carboplatin]
CNS penetration [7]: < 5% | CSF penetration ([6]; non-human primate model): 2.6% | incidence of anaphylaxis [8]: ≤ 22%

N.NC1CCCCC1.[Cl-].[Cl-].[Pt+2] [JM-118]
potency relative to parent drug satraplatin [9]: up to 16 fold
